Measurements: ChEMBL document CHEMBL1833874, “Α-pyrones and diketopiperazine derivatives from the marine-derived actinomycete Nocardiopsis dassonvillei HR10-5” (J Nat Prod, 2011)
≈ marks a conversion by molar mass, not a printed value.

Tests used:
Bacillus subtilis = experiment: Antibacterial activity against Bacillus subtilis by agar dilution method; assay type: functional
Method in brief: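 Agar dilution, with the same panel also run against E. coli, A. aerogenes, P. aeruginosa, S. aureus and C. albicans. Read-out is the MIC, given in μM.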

HL-60 = experiment: Cytotoxicity against human HL60 cells after 72 hrs by MTT assay; assay type: functional, cell-based; conditions: HL-60, 72 h
Method in brief: (§1)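 HL-60 cells were assayed by MTT and A549 cells by SRB. Read-out is IC50, given in μM.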

A549 = experiment: Cytotoxicity against human A549 cells after 24 hrs by SRB assay; assay type: functional; method in brief: as §1

| SMILES | MIC (Bacillus subtilis) [µM] | IC50 (HL-60) [µM] | IC50 (A549) |
| --- | --- | --- | --- |
| CC/C=C(\C)c1ccc(CC)c(=O)o1 [NOCAPYRONE E] | 26 (≈ 5 µg/mL) | ≥ 100 | >=100 uM |
| CC/C=C(\C)c1ccc(C)c(=O)o1 [NOCAPYRONE F] | 14 (≈ 2.5 µg/mL) | ≥ 100 | >=100 uM |
| CCc1ccc(/C(C)=C/[C@H](C)O)oc1=O [NOCAPYRONE G] | 12 (≈ 2.5 µg/mL) | ≥ 100 | >=100 uM |
| COc1ccc(/C=c2\nc(OC)/c(=C/c3ccc(OC)cc3)n(C)c2=O)cc1 [NOCAZINE A] |  | ≥ 100 | >=100 uM |
| COc1ccc(/C=c2/c(OC)n/c(=C\c3ccccc3)c(=O)n2C)cc1 [NOCAZINE B] |  | ≥ 100 | >=100 uM |
| COc1ccc(/C=C2/C(=O)N[C@@H](Cc3ccccc3)C(=O)N2C)cc1 [NOCAZINE C] |  | ≥ 100 | >=100 uM |
| OC[C@@H]1COC(c2ccccc2O)=N1 [NOCAZOLINE A] |  | ≥ 100 | >=100 uM |
